This passage reports selectivity ratio and IC50 results from ChEMBL document CHEMBL1124871, “Synthesis and antiviral activity of some acyclic and C-acyclic pyrrolo[2,3-d]pyrimidine nucleoside analogues” (J Med Chem, 1990).

What is called IC50 is the concentration needed to halve the response being measured. Low values mean greater potency, high ones weaker potency.

Where only a bound is given, the exact number is not on record here.

System in one data set: not listed separately
The experiment in a line: Therapeutic ratio at 400 uM toxicity to Alex cells. It is filed as cell-based. Conditions: human.
Consider `CSc1c(C#N)c2c(N)ncnc2n1COC(CO)CO`, for which the selectivity ratio at 400 µM turned out to be 40. As to `N#Cc1cn(COC(CO)CO)c2nc(N)nc(O)c12`, the selectivity ratio turned out to be 133.

Another data set relates to Human immunodeficiency virus. The experiment in a line: Inhibitory activity against HIV in Alex cells. Conditions: Human immunodeficiency virus 1, Alex. It is filed as functional, organism-based. The method in brief: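 Alex cells preinfected with HIV for 3 h at 37 °C; compounds added in 3- or 5-fold dilutions (four for screening, eight for confirmation). Incubated 8 days at 37 °C in CO2, medium/sample changed on day 4. Reverse transcriptase measured on day 8. Uninfected cells exposed to the same dilutions for cytotoxicity. IC50 recorded.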
`Cc1cn([C@H]2C[C@H](N=[N+]=[N-])[C@@H](CO)O2)c(=O)[nH]c1=O` [ZIDOVUDINE] came in with an IC50 of 0.01 µM. On the same count and under the same terms, the result for `CSc1c(C(N)=O)c2c(N)ncnc2n1CC(O)CCO` (centres undefined) reads above 200 µM; that for `CSc1c(C(N)=O)c2c(N)ncnc2n1COCCO`, above 200 µM; that for `NC(=O)c1cn(COC(CO)CO)c2ncnc(N)c12`, above 200 µM. The same measure, in the same setting: the result for `CSc1c(C#N)c2c(O)nc(N)nc2n1COCCO` reads above 200 µM. `CSc1c(C#N)c2c(N)ncnc2n1COCCO`: the IC50 was above 200 µM. Same read-out and setting: the value for `NC(=O)c1cn(COC(CO)CO)c2nc(N)nc(O)c12` was above 200 µM; that for `CSc1c(C(N)=O)c2c(O)nc(N)nc2n1COC(CO)CO` was above 200 µM; that for `NC(=O)c1cn(CC(O)CO)c2ncnc(N)c12` (centres undefined) was above 200 µM. Consider `CSc1c(C#N)c2c(O)nc(N)nc2n1CC(O)CCO` (centres undefined), for which the IC50 was above 200 µM. Still for that read-out and setting: the value for `CSc1c(C(N)=O)c2c(O)nc(N)nc2n1CC(O)CCO` (centres undefined) was above 200 µM; that for `N#Cc1cn(CC(O)CO)c2ncnc(N)c12` (centres undefined) was 197 µM. As to `NC(=O)c1cn(CC(O)CCO)c2nc(N)nc(O)c12` (centres undefined), the IC50 was above 200 µM.

As to `N#Cc1cn(CC(O)CO)c2nc(N)nc(O)c12` (centres undefined), the IC50 was above 200 µM.

`NC(=O)c1cn(COCCO)c2nc(N)nc(O)c12`: the IC50 was above 200 µM.

In the case of `CSc1c(C#N)c2c(N)ncnc2n1CC(O)CO` (centres undefined), the IC50 is above 200 µM. Still for that read-out and setting: the result for `NC(=O)c1cn(COCCO)c2ncnc(N)c12` reads above 200 µM; that for `CSc1c(C#N)c2c(O)nc(N)nc2n1CC(O)CO` (centres undefined), above 200 µM; that for `N#Cc1cn(CC(O)CCO)c2ncnc(N)c12` (centres undefined), above 200 µM. In turn, `N#Cc1cn(COCCO)c2nc(N)nc(O)c12` yielded an IC50 above 200 µM. Same read-out and setting: the result for `CSc1c(C#N)c2c(N)ncnc2n1COC(CO)CO` reads 20 µM.

On to `NC(=O)c1cn(CC(O)CCO)c2ncnc(N)c12` (centres undefined), for which the IC50 was above 200 µM.

For the compound `N#Cc1cn(COCCO)c2ncnc(N)c12`, the midpoint of inhibition, the IC50, lay at 46 µM. Still for that read-out and setting: the value for `CSc1c(C#N)c2c(O)nc(N)nc2n1COC(CO)CO` was above 200 µM; that for `CSc1c(C(N)=O)c2c(N)ncnc2n1CC(O)CO` (centres undefined) was above 200 µM. The same measure, in the same setting: the result for `CSc1c(C(N)=O)c2c(N)ncnc2n1COC(CO)CO` reads above 200 µM; that for `CSc1c(C#N)c2c(N)ncnc2n1CC(O)CCO` (centres undefined), 100 µM; that for `N#Cc1cn(COC(CO)CO)c2nc(N)nc(O)c12`, 3 µM. Same read-out and setting: the result for `CSc1c(C(N)=O)c2c(O)nc(N)nc2n1CC(O)CO` (centres undefined) reads above 200 µM.

`NC(=O)c1cn(CC(O)CO)c2nc(N)nc(O)c12` (centres undefined) gave a concentration for half-maximal inhibition (IC50) above 200 µM. In turn, `N#Cc1cn(CC(O)CCO)c2nc(N)nc(O)c12` (centres undefined) displayed an IC50 above 200 µM.

Another data set relates to Human alphaherpesvirus 2. The experiment in a line: Inhibitory activity against herpes simplex virus. In kind it is functional, organism-based.
Details: not given
Summed up:
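One-day-old confluent HEp-2 monolayers preinfected 1.5 h at 37 °C with HSV-2 (G and Lovelace strains); 3-fold dilutions over seven points, 72 h at 37 °C. Virus presence and toxicity scored visually by CPE. Uninfected cells with compound served as cytotoxicity control; virus inoculum checked by back-titration. IC50 recorded.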
In the case of `Nc1nc2c(ncn2COC(CO)CO)c(=O)[nH]1` [GANCICLOVIR], half-maximal inhibition (IC50) required 32 µM.
